Results: ChEMBL document CHEMBL1138107, “Novel non-nucleobase inhibitors of Staphylococcus aureus DNA polymerase IIIC” (Bioorg Med Chem Lett, 2006)
Converted amounts (≈) assume the structure as drawn.

Columns and labels:
[1] = biological target: T1, DNA polymerase III PolC-type (Staphylococcus aureus, UniProt P0C1P9); assay: Inhibition of DNA polymerase3C from Staphylococcus aureus
T1 sequence (P0C1P9 whole entry): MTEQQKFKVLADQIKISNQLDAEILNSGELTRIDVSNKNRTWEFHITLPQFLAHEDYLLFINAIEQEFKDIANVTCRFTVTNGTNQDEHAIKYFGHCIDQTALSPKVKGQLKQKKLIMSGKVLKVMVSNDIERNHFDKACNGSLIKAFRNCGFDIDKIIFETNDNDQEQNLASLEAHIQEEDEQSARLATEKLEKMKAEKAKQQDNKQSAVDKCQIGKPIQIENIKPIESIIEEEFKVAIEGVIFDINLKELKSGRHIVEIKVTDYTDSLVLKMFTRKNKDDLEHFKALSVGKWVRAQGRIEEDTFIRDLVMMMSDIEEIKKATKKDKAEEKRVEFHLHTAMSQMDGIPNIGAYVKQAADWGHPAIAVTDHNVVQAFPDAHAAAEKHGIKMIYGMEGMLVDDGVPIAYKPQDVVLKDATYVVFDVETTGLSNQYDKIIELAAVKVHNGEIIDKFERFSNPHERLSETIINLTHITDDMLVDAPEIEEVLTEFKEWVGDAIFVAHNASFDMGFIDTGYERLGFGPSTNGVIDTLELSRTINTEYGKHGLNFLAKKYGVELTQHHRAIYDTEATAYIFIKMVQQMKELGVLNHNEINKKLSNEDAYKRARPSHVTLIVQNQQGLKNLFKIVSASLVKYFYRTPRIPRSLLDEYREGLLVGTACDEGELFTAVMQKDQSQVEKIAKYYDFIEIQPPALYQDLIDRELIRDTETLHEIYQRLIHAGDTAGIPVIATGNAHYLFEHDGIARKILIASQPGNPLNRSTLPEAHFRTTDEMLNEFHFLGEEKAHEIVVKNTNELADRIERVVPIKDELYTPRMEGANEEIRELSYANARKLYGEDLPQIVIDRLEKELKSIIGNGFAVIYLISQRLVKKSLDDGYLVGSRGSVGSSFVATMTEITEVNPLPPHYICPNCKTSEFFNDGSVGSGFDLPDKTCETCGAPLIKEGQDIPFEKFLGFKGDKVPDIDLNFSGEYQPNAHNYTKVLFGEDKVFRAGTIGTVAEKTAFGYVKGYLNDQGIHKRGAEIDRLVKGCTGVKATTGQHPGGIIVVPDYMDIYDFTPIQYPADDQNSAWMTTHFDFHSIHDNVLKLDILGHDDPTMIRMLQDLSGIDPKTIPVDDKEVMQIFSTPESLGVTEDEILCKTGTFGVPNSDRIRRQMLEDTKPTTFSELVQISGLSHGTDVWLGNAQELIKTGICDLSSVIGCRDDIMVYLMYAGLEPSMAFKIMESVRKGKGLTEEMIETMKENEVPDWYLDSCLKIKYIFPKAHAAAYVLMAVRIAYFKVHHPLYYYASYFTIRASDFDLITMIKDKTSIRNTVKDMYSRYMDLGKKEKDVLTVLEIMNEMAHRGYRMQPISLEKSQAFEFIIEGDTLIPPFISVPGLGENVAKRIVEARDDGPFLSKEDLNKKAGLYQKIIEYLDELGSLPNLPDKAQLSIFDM
Procedure, shortened: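 Purified PolC (125 ng) started the reaction with a double-stranded oligonucleotide substrate, dATP, dCTP, low dGTP and [³H]dTTP (1 Ci/mmol) in Tris-HCl pH 7.5 buffer with glycerol, EDTA, DTT, IgG and 8 mM MgCl₂. Incubation was 30 min at 37 °C, stopped with 20 mM EDTA, then spotted on DE81 filters, washed and counted by scintillation. IC50 came from a 12-point, roughly 2-fold serial dilution, run in triplicate.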

[2] = biological target: T2, DNA polymerase III PolC-type (Staphylococcus aureus) (UniProt P0C1P9); assay: Inhibition of DNA polymerase3C from Staphylococcus aureus at 100 uM
T2 sequence (whole entry): T1 sequence (P0C1P9 whole entry)
Procedure, shortened: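 PolC oligonucleotide-primed incorporation of [³H]dTTP was run with 125 ng purified enzyme for 30 min at 37 °C. It was quenched with EDTA, filter-bound on DE81 and counted by liquid scintillation. Compounds were screened in triplicate at 10, 50 and 100.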

[3] = tested on: Staphylococcus aureus; assay: Antimicrobial activity against Staphylococcus aureus (RN4220); type: functional; details: read-out: MIC
[4] = tested on: HeLa; assay: Cytotoxicity against HeLa cell line by MTS assay; type: functional, cell-based; details: Homo sapiens
Procedure, shortened: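 HeLa cells (2 × 10⁴/well) in DMEM with 1% bovine growth serum were exposed to compound at 100, 50, 25 and 12.5 for 18 h at 37 °C under 5% CO₂. Viability was read as MTS reduction to formazan, by absorbance at 490 nm.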

[5] = tested on: Staphylococcus aureus; assay: Antimicrobial activity against Staphylococcus aureus (RN4220) in presence of 50% of human serum; type: functional
[6] = tested on: Staphylococcus aureus; assay: Inhibition of DNA replication utilizing Staphylococcus aureus replication proteins in presence of reduced dATP concentrations; type: functional, organism-based
Procedure, shortened: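 The replication assay used a singly primed circular ssM13 template copied by S. aureus PolC, with β clamp, δδ′/τ clamp loader and SSB. [³H]dTTP incorporation was measured in streptavidin-coated scintillation plates, with the dATP concentration reduced to sensitize the assay to dATP analogs.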

In the case of `O=c1[nH]c(Nc2ccc3c(c2)CCC3)nc(O)c1CCCc1ccccc1`, the IC50 [1] is reported as 3 µM.

For `Nc1ccc(OCCCc2c(O)nc(Nc3ccc4c(c3)CCC4)nc2O)cc1`, the inhibition [2] was 83%, the MIC [3] was greater than 64 µg/mL and the Activity [4] was “Not toxic”.

With `Oc1nc(Nc2ccc3c(c2)CCC3)nc(O)c1CCCCc1ccccc1` the inhibition [2] was 35%, the MIC [3] was greater than 128 µg/mL and the Activity [4] was “Not toxic”.

In the case of `Nc1cc(O)nc(Nc2ccc3c(c2)CCC3)n1`, the inhibition [2] is reported as 5%, the MIC [3] is reported as greater than 128 µg/mL and the Activity [4] is reported as “Not toxic”. For the same compound, the MIC [5] was greater than 128 µg/mL.

`Oc1nc(Nc2ccc3c(c2)CCC3)nc(O)c1CCc1ccccc1` was tested, and the inhibition [2] was 68%, the IC50 [1] was 18 µM and the MIC [3] was 8 µg/mL (≈ 23 µM). The Activity [4] was “Not toxic”.

In the case of `Nc1ccc(OCCCc2c(O)nc(Nc3ccc4c(c3)CCC4)[nH]c2=O)cc1`, the IC50 [1] is reported as 9 µM.

For `Oc1nc(Nc2ccc3c(c2)CCC3)nc(O)c1CCCCOc1ccccc1`, the inhibition [2] was 67%, the IC50 [1] was 14 µM and the MIC [3] was 8 µg/mL (≈ 20.4 µM). The Activity [4] was “Not toxic”.

In the case of `COc1ccc(OCCCc2c(O)nc(Nc3ccc4c(c3)CCC4)nc2O)cc1`, the inhibition [2] is reported as 81%, the MIC [3] is reported as 16 µg/mL (≈ 39.3 µM) and the Activity [4] is reported as “Not toxic”.

`C=CCc1c(O)nc(Nc2ccc3c(c2)CCC3)[nH]c1=O` showed an IC50 [1] of 31 µM.

With `N#Cc1ccc(OCCCc2c(O)nc(Nc3ccc4c(c3)CCC4)[nH]c2=O)cc1` the IC50 [1] was 5.6 µM.

In the case of `C=CCCCCc1c(O)nc(Nc2ccc3c(c2)CCC3)nc1O`, the inhibition [2] is reported as 81%, the MIC [3] is reported as 16 µg/mL (≈ 49.2 µM) and the Activity [4] is reported as “Not toxic”.

Compound `C=CCCc1c(O)nc(Nc2ccc3c(c2)CCC3)nc1O` has an inhibition [2] of 87%, an IC50 [1] of 17.9 µM and an MIC [3] of 8 µg/mL (≈ 26.9 µM). The Activity [4] was “Not toxic”.

Compound `O=[N+]([O-])c1ccc(OCCCc2c(O)nc(Nc3ccc4c(c3)CCC4)nc2O)nc1` has an inhibition [2] of 85%, an IC50 [1] of 5.1 µM and an MIC [3] of 64 µg/mL (≈ 151 µM). The Activity [4] was “Not toxic”.

`NCCCc1c(O)nc(Nc2ccc3c(c2)CCC3)nc1O` was tested, and the inhibition [2] was 40%, the MIC [3] was greater than 128 µg/mL and the Activity [4] was “Not toxic”.

For `OCCCc1c(O)nc(Nc2ccc3c(c2)CCC3)nc1O`, the inhibition [2] was 74%, the MIC [3] was 128 µg/mL (≈ 425 µM) and the Activity [4] was “Not toxic”.

For `O=[N+]([O-])c1ccc(OCCCc2c(O)nc(Nc3ccc4c(c3)CCC4)nc2O)cc1`, the inhibition [2] was 70%, the MIC [3] was 4 µg/mL (≈ 9.47 µM) and the Activity [4] was “Not toxic”.

With `Oc1nc(Nc2ccc3c(c2)CCC3)nc(Cl)c1CCCc1ccccc1` the inhibition [2] was 46%, the MIC [3] was 16 µg/mL (≈ 42.1 µM) and the Activity [4] was “Not toxic”. The MIC [5] was greater than 128 µg/mL.

`COc1ccc(OCCCc2c(O)nc(Nc3ccc4c(c3)CCC4)[nH]c2=O)cc1` gave an IC50 [1] of 11.6 µM.

`CCc1cc(Nc2nc(N)c(Cc3ccccc3)c(O)n2)ccc1C` was tested, and the inhibition [2] was 3%, the MIC [3] was greater than 128 µg/mL and the IC50 [6] was 9.7 µM. The Activity [4] was “Not toxic” and the MIC [5] was greater than 128 µg/mL.

`CCc1cc(Nc2nc(O)c(CCCc3ccc(C#N)cc3OC)c(O)n2)ccc1C` was tested, and the inhibition [2] was 81%, the MIC [3] was 16 µg/mL (≈ 38.2 µM) and the Activity [4] was “Not toxic”.

With `N#Cc1ccc(OCCCc2c(O)nc(Nc3ccc4c(c3)CCC4)nc2O)cc1` the inhibition [2] was 91%, the MIC [3] was 8 µg/mL (≈ 19.9 µM) and the Activity [4] was “Not toxic”.
